# Assay outcomes: PubChem BioAssay, Johns Hopkins Ion Channel Center
# KCNK3 inh: human KCNK3 channel inhibitors, primary screen, CHO cells, FluxOR thallium flux, B-score; B-score at 10 µM; AID 602410, 2012; FluxOR fluorescence; hits give low values; 0.84% of 340,000 active;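 active = B-score under library mean minus 4 SD, starting fluorescence ratio at most library mean plus 5 SD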;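 also: more negative B-score means stronger inhibition of thallium flux through KCNK3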
# KCNQ1 block: inhibitors of human KCNQ1 channel, primary screen, cell-based, thallium flux, high-throughput; Potassium voltage-gated channel subfamily KQT member 1 (Homo sapiens), P51787; CHO-K1 KCNQ1, FluxOR thallium flux fluorescence; hits give high values; B-score at 10 µM; 1.3% of 310,000 active;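 active = compounds whose thallium flux B-score, printed positive for inhibition, exceeds three library SD while starting fluorescence stays within three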;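 also: channel opened by potassium depolarization with thallium stimulus after 20 min compound exposure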
# KCNQ1 act: potentiators or activators of KCNQ1 channel, primary screen, cell-based, thallium flux, high-throughput; Potassium voltage-gated channel subfamily KQT member 1 (Homo sapiens), P51787; CHO-K1 KCNQ1, thallium flux FluxOR fluorescence; hits give high values; B-score at 10 µM; 0.35% of 310,000 active;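 active = fluorescence ratio B-score, a plate-corrected score, at least three library SD, with initial intensity B-score within 5 SD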
#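 Material: CHO-K1 cells stably expressing KCNQ1. Medium: assay buffer for compound exposure, DMSO matched across wells. Reagent: K+/Tl+ depolarizing stimulus. Compound dosing: single-concentration screen. Times: 37 °C overnight plating, 90-min dark dye load, 20-min compound pretreatment. Technique: FluxOR Tl+ flux fluorescence.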
# KCNK9 block: KCNK9 potassium channel inhibitors, primary screen, HEK293 cells, thallium flux. Potassium channel subfamily K member 9 (Homo sapiens), Q9NPC2. FluxOR thallium flux fluorescence; hits give low values. B-score at 10 µM. 1.2% of 310,000 active. AID 488922, 2010;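 active = ratio B-score over 3 SD below the library mean, with starting fluorescence within 5 SD of its mean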;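 also: negative B-score means less thallium flux so channel inhibition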
# Target sequence (Q9NPC2 whole entry, looked up): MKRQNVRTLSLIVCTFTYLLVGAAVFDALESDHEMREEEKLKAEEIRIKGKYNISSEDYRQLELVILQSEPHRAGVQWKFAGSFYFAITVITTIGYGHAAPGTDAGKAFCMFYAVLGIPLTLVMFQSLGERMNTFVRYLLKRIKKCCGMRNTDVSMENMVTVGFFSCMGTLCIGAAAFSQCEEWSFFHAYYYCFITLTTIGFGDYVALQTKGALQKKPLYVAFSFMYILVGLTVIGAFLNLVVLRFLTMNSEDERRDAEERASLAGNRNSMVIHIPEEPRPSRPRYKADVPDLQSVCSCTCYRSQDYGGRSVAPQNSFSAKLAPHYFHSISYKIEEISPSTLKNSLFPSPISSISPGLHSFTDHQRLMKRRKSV
# hERG rescue: hERG rescue from dofetilide block, primary screen, cell-based, CHO-hERG, FluxOR thallium flux, dofetilide IC70 | Voltage-gated inwardly rectifying potassium channel KCNH2 (Homo sapiens), Q12809 | dofetilide IC70 present | activation (rescue from dofetilide block), less the hit threshold, % at 10 µM | 0.51% of 310,000 active;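 active = activation above the mean of controls blocked by dofetilide plus 5 SD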;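 also: thallium influx through hERG after potassium depolarization seen as dye fluorescence rise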
# Kir21 inh: inhibitors of mouse Kir2.1 inward-rectifier potassium channel | Inward rectifier potassium channel 2 (Mus musculus), P35561 | HEK293-Kir2.1, FluxOR thallium flux fluorescence; hits give low values | B-score at 10 µM | 0.85% of 310,000 active;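 active = fluorescence ratio B-score at or below minus 3 SD of library scores, with starting-brightness B-score within 2 SD, cut at about -4.2 in these data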;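 also: channel flux triggered by added potassium and thallium sulfate stimulus; B-score of peak minus minimum fluorescence over baseline after thallium stimulus; more negative B-score means stronger Kir2.1 block with less thallium influx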
# Hits are given with their value; 0 = inactive; - = not tested or not shown. In the library only some 3.8% were active in any assay of this set; here they are far more common.
SMILES,KCNK3 inh,KCNQ1 block,KCNQ1 act,KCNK9 block,hERG rescue,Kir21 inh
N#Cc1ccsc1NC(=O)CN1CCN(c2ccccc2)CC1,0,0,0,0,8.6,0
S=c1[nH]c2ccc(Cl)cc2[nH]1,0,0,0,0,0,0
O=C1C2C3C=CC(C4CC34)C2C(=O)N1/N=C/c1ccc(-c2ccc(F)cc2[N+](=O)[O-])o1 (configuration not stated),0,0,0,0,8.1,0
CC(C)(C)c1ccc(C(=O)NCCC(=O)N2CCCC2)cc1,0,0,0,0,0,0
CCc1ccc(OCC(=O)Nc2ccc3[nH]ncc3c2)cc1,0,0,0,0,0,0
COc1ccc(Nc2nc(N)nc(C(F)(F)F)n2)c(OC)c1,0,0,0,0,0,0
COc1ccc(S(=O)(=O)N2CCOCC2)cc1NC(=O)c1cccc(Cl)c1,0,0,0,0,0,0
O=C(NC(=S)Nc1ccccc1N1CCCC1)c1ccccc1Br,0,0,16,0,14,0
COC(=O)c1ccc(COC(=O)c2ccc(C)c(S(=O)(=O)N3CCCCC3)c2)cc1,-9.2,-,-,-,-,-
COCc1cc(C)nc(SCC(=O)c2ccc(O)c(O)c2)c1C#N,0,0,0,0,5.7,0
CC1=NN(c2nc(-c3ccc(C)cc3)cs2)C(=O)C1N=Nc1ccccc1O (configuration not stated),0,6,0,0,0,0
O=C(COC(=O)COc1ccc(Cl)cc1Cl)NC1CCCC1,0,-,-,-,-,-
Cc1cccc(CSc2nc3ccccc3c(=O)n2C)c1,-9.3,-,-,-,-,-
CCN(CC(=O)Nc1c(F)cccc1F)C(=O)CSc1ccc(F)cc1,0,0,0,0,0,0
COc1ccccc1Nc1c2ccccc2nc2ccccc12,0,0,0,0,0,-5
Cc1cc(C)c2sc(N(CCCN(C)C)C(=O)c3ccc(S(=O)(=O)N4CCCc5ccccc54)cc3)nc2c1,0,6,0,0,0,0
Cc1cccc(N2CCN(C(=O)c3ccc(-n4cncn4)c([N+](=O)[O-])c3)CC2)c1C,0,0,0,0,0,0
CCCCn1c(N)c(N(CC(C)C)C(=O)C2CCN(S(=O)(=O)c3ccccc3)CC2)c(=O)[nH]c1=O,0,0,0,0,0,0
CCOC(=O)c1c(C)cccc1OCC(N)=O,0,0,0,0,6.2,0
COc1cc(/C=C2\SC(=O)N(c3ccccc3Cl)C2=O)cc([N+](=O)[O-])c1O,0,10,0,0,0,0
CC1(c2nnc(-c3ccc(Cl)cc3)o2)CC(c2c(Cl)cccc2Cl)=NO1 (configuration not stated),0,0,0,-7.6,0,0
CCOC(=O)[C@H]1[C@H]2COc3ccc(OC)cc3[C@@H]2N2C(=O)CN(CC3CCCO3)C(=O)[C@@]12C (some centres not stated),0,-,-,-,-,-
N#C/C(=C\c1cn[nH]c1-c1ccc(Cl)cc1)C(=O)NC1CC1,0,0,0,0,0,0
Cc1nc2ccccc2n1Cc1ccc(Br)cc1,0,6,0,0,0,0
Cc1cc(C)n(-c2ccc(C(=O)Nc3cccc([N+](=O)[O-])c3)cc2)n1,0,9,0,0,0,0
SMILES,KCNK3 inh,KCNQ1 block,KCNQ1 act,KCNK9 block,hERG rescue,Kir21 inh
C[C@@H](NC(=O)/C(C#N)=C/c1ccc(O)c(O)c1)c1ccccc1,0,-,-,-,-,-
COc1ccc(NC(=O)c2csc(Cc3ccc(Cl)cc3)n2)cc1,0,0,0,0,0,0
COc1ccc(CCCc2nnc(SCC(=O)NN)o2)c(C)c1,0,0,0,0,0,0
COc1ccc(C2c3ccc4ccccc4c3Oc3ncn(CCO)c(=N)c32)cc1OC (configuration not stated),0,0,0,0,0,0
C[C@@H]1CN(Cc2nc(-c3cnccn3)no2)C[C@H](C)O1,0,0,0,0,7.4,0
O=C(Nc1nccs1)c1ccc(CSc2ccccc2)o1,0,0,0,0,0,0
COc1ccc(N=C2O/C(=C/c3sc(=S)n(CC4CCCO4)c3O)N=C2C#N)cc1 (configuration not stated),0,10,0,0,0,0
O=S(=O)(NCCc1ccccc1)c1ccc(Br)s1,0,0,0,0,0,-4.25
CC(C)CCn1c(=O)c2ccccc2c2ccccc2c1=O,0,6,0,0,0,0
COc1ccccc1C1(CCNC(C)c2cccs2)CCOC(C(C)C)C1 (configuration not stated),0,0,0,0,0,-8.9
Cc1ccc(NC(=O)CSc2ccc3c(c2)OCCO3)nc1,0,0,0,0,0,0
COc1ccc(/C=C/C(=O)NC(=S)NNC(=O)c2cccs2)cc1,0,0,0,0,16.1,0
Cn1nc(C(=O)N2CCN(c3ccccn3)CC2)c2ccccc2c1=O,0,0,0,0,0,0
CCn1nnc2cc(C(=O)Nc3cc(S(C)(=O)=O)ccc3Cl)ccc21,0,0,10,0,0,0
COc1ccc([N+](=O)[O-])cc1N(CC(O)CN(CC(C)C)CC(C)C)S(=O)(=O)c1ccccc1 (configuration not stated),0,0,0,-6.7,0,0
CC1CN(C(=O)COC(=O)[C@@H](NC(=O)c2ccccc2Cl)C(C)C)CC(C)O1 (some centres not stated),0,-,-,-,-,-
Cc1cc(C)c(S(=O)(=O)c2ccccc2)c(OC(=O)c2c(F)cccc2F)n1,0,0,0,0,0,0
CSc1ncccc1C(=O)OCC(=O)c1[nH]c(C)c(C(C)=O)c1C,0,-,-,-,-,-
COc1cccc(CC2(CO)CCN(C(=O)NC3CCCCC3)CC2)c1,0,0,0,0,8.7,0
CCCc1cc(-c2nc(N)ncc2-c2ccc3c(c2)OCCCO3)c(O)cc1OC,0,7,0,0,0,0
Cn1c(CNC(=O)c2ccccc2F)nnc1SCc1nc2ccccc2c(=O)[nH]1,-,0,0,0,6.8,0
O=[N+]([O-])c1ccc(O)c(N=Cc2sc3ccccc3c2O)c1,0,0,0,0,0,0
O=C1CSC(c2ccccc2[N+](=O)[O-])N1c1ccc(O)cc1 (configuration not stated),0,0,0,0,0,0
COc1ccccc1OCCCCCc1c(C)n[nH]c1C,0,0,0,0,0,0
CCOc1cccc2cc(C(=O)NCc3ccc(C)cc3)c(=N)oc12,0,0,0,0,0,0
COc1ccc(/C=C(/C(=O)Nc2ccccc2C(=O)NC(C)C)c2ccccc2)cc1,0,6,0,0,0,0
COCCNC(=O)C12CC3CC(C1)CC(c1ccccc1)(C3)C2,0,0,0,0,0,0
Cc1nn(Cc2ccc(C(=O)N/N=C/c3ccncc3)o2)c(C)c1Cl,0,0,0,0,0,0
Cc1ccccc1C(=O)NCC(=O)OC(C)C(=O)Nc1cccc(S(=O)(=O)N2CCOCC2)c1 (configuration not stated),0,0,0,0,0,0
